In PMC2808126 (Molecular cancer therapeutics, 2009):
Like-named read-outs stand apart in the source and are kept apart here.

Experiments:
22Rv1-T cells [1] = assay: Caspase-3 fluorometric protease assay; type: cell-based, human
RWPE2-W99 cells = assay: ATP viability assay; type: cell-based; conditions: Homo sapiens, Keratinocyte, 72 h, read-out: approximate IC50, cell viability
Outline: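 RWPE2-W99 kept in Keratinocyte Serum Free Medium with bovine pituitary extract and human recombinant EGF. About 1,000 cells/well plated in 384-well plates in complete medium. Test compound added next day at increasing concentrations for 72 h. Viability read by ATPlite luminescence, replicate wells averaged, approximate IC50 estimated.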

[2] = test system: p-p21^Thr145 in 22Rv1-Pim1 cells; assay: Western blot of phospho-p21 Thr145; type: cell-based, human; conditions: 22Rv1-Pim1, 1μM, 2 hours
C4-2B cells [3] = assay: ATP viability assay; type: cell-based; conditions: Homo sapiens, 72 h, read-out: approximate IC50, cell viability
Outline: (§1)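 Lines kept in RPMI 1640 with 10% FBS, except LAPC-4 in Iscove's medium with 5% FBS. About 1,000 cells/well plated in 384-well plates in 1% serum. Test compound added next day at increasing concentrations. For 22Rv1, agents given alone or combined for 48 h, or taxanes for 72 h. Other lines treated 72 h. ATPlite luminescence read, replicate wells averaged, approximate IC50 estimated.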

22Rv1-Pim1 cells [4] = assay: Caspase-3 fluorometric protease assay; type: cell-based; conditions: Homo sapiens, 22Rv1, read-out: fold induction of apoptosis (caspase-3) in 22Rv1-Pim1 compared to 22Rv1
[5] = test system: phosphorylated Bad^Ser112 in C4-2B cells; assay: Western blot of phospho-Bad Ser112; type: cell-based, human; conditions: increasing doses, 5 hours
Outline: (§2)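 Cells (22Rv1, C4-2B or the paclitaxel-resistant 22Rv1 subline) treated with increasing doses of test compound for 5 h. Lysates immunoblotted for phospho-Bad Ser112 and total Bad, with β-actin as loading control.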

22Rv1 cells [6] = assay: Cell cycle analysis by flow cytometry; type: cell-based, human; conditions: 24 hours, untreated 60%
[7] = test system: phosphorylated Bad^Ser112 in 22Rv1-T cells; assay: Western blot of phospho-Bad Ser112; type: cell-based, human; conditions: 5 hours
Outline: as §2

C4-2B cells [8] = assay: Caspase-3 fluorometric protease assay; type: cell-based, human; conditions: increasing concentrations, 24 hours
Outline: (§3)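 Cells held overnight in 1% serum, then exposed to increasing concentrations of test compound for 24 h. Apoptosis measured as caspase-3 activity with a fluorometric protease assay kit. Activity expressed relative to untreated samples.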

22Rv1-T cells [9] = assay: ATP viability assay; type: cell-based, human; conditions: for cell viability response: 22Rv1-T, time course to 72 hours; for IC50: Homo sapiens, 72 h
Outline: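 Paclitaxel-resistant 22Rv1 subline made by serial passage over about 4 months in rising paclitaxel (0-400ng/ml), then maintained in 5ng/ml paclitaxel. About 1,000 cells/well plated in 1% serum in 384-well plates. Next day, taxanes or test compound added alone, or combined with paclitaxel, for up to 72 h. ATPlite luminescence read, replicate wells averaged.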

LNCaP cells = assay: ATP viability assay; type: cell-based; conditions: Homo sapiens, 72 h, read-out: approximate IC50, cell viability
Outline: as §1

[10] = test system: MDR1 activity in 22Rv1-T cells; assay: Multidrug resistance assay; type: cell-based, human; conditions: 15 minutes; for fluorescent calcein retention (MDR1 efflux activity): single agent
LAPC-4 cells = assay: ATP viability assay; type: cell-based; conditions: Homo sapiens, LAPC4, 72 h, read-out: approximate IC50, cell viability
Outline: as §1

PC3 cells = assay: ATP viability assay; type: cell-based; conditions: Homo sapiens, PC-3, 72 h, read-out: approximate IC50, cell viability
Outline: as §1

22Rv1-Pim1 cells [11] = assay: ATP viability assay; type: cell-based, human; conditions: 72 hours
[12] = test system: phosphorylated Bad^Ser112 in 22Rv1 cells; assay: Western blot of phospho-Bad Ser112; type: cell-based, human; conditions: 22Rv1, increasing doses, 5 hours
Outline: as §2

C4-2B cells [13] = assay: Cell cycle analysis by flow cytometry; type: cell-based, human; conditions: 24 hours, untreated 72%
[14] = test system: phospho-p21^Thr145 in C4-2B cells; assay: Western blot of phospho-p21 Thr145; type: cell-based, human; conditions: 5 hour treatment
Outline: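 C4-2B cells, kept in RPMI 1640 with 10% FBS, treated 5 h with increasing concentrations of test compound. Western blot probed for phospho-p21 Thr145 and total p21, with β-actin as loading control.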

DU145 cells = assay: ATP viability assay; type: cell-based; conditions: Homo sapiens, DU-145, 72 h, read-out: approximate IC50, cell viability
Outline: as §1

[15] = test system: phospho-p21^Thr145 in 22Rv1 cells; assay: Western blot of phospho-p21 Thr145; type: cell-based, human
22Rv1 cells [16] = assay: Caspase-3 fluorometric protease assay; type: cell-based, human; conditions: 22Rv1, increasing concentrations, 24 hours
Outline: as §3

[17] = test system: MDR1 mRNA in 22Rv1-T cells; assay: Quantitative real-time RT-PCR of MDR1; type: cell-based, human; conditions: 22Rv1-T (Supplementary Fig. 3b)
22Rv1 cells [18] = assay: ATP viability assay; type: cell-based; conditions: Homo sapiens; for IC50: 22Rv1, 72 h, read-out: approximate IC50, cell viability (taxanes)
Outline: as §1

[19] = 22Rv1, 48 h, read-out: cell viability
[20] = read-out: IC50, cell viability (taxanes)

## CN1CCC(CNc2ccc3ncc(-c4cccc(OC(F)(F)F)c4)n3n2)CC1 [SGI-1776]
22Rv1-T cells [1]; 2.5μM SGI-1776, 24 hours
  increase of caspase-3 activity compared to untreated cells: 1.42 fold
22Rv1-T cells [1]; 2.5μM SGI-1776, 24 hours, ± 3
  caspase-3 activity relative to untreated (100%): 142%
22Rv1-T cells [1]; 2.5μM SGI-1776 combined with 50nM paclitaxel, 24 hours
  increase of caspase-3 activity compared to untreated cells: 2.7 fold
22Rv1-T cells [1]; 2.5μM SGI-1776 combined with 50nM paclitaxel, 24 hours, ± 8, p<0.0001
  caspase-3 activity relative to untreated (100%): 269%
RWPE2-W99 cells
  IC50: ~9 µM
[2]
  effect on p-p21^Thr145 abundance: dramatic inhibition
C4-2B cells [3]
  IC50: ~4 µM
22Rv1-Pim1 cells [4]
  fold induction at 2.5 µM: 1.6
[5]
  phosphorylated Bad^Ser112 protein levels: dose-dependent decrease
22Rv1 cells [6]; 22Rv1, 2.5μM
  percentage of cells in the G1 phase: 70% ± 2.00
22Rv1 cells [6]; 22Rv1, 7.5μM
  percentage of cells in the G1 phase: 81% ± 1.17
[7]
  concentration of maximal inhibition of phosphorylated Bad^Ser112: 5 to 7.5 µM
C4-2B cells [8]
  caspase-3 activity levels: dose-dependent increase
22Rv1-T cells [9]; 2.5μM SGI-1776 alone
  cell viability response: minimal response
22Rv1-T cells [9]; read-out: approximate IC50, cell viability
  IC50: ~5 µM
LNCaP cells
  IC50: ~5 µM
[10]; paclitaxel combined with SGI-1776
  fluorescent calcein accumulation, combination: did not further enhance
[10]
  fluorescent calcein retention (MDR1 efflux activity): dose-dependent increase
LAPC-4 cells
  IC50: > 10 µM
PC3 cells
  IC50: ~3 µM
22Rv1-Pim1 cells [11]
  reduction in IC50 in 22Rv1-Pim1 compared to 22Rv1, cell viability: ~3 fold
[12]
  phosphorylated Bad^Ser112 protein levels: dose-dependent decrease
C4-2B cells [13]; 2.5μM
  percentage of cells in the G1 phase: 81% ± 1.24
C4-2B cells [13]; 7.5μM
  percentage of cells in the G1 phase: 95% ± 0.16
[14]
  concentration of maximal inhibition of phospho-p21^Thr145: 7.5 µM
DU145 cells
  IC50: ~8 µM
[15]; 22Rv1, 1μM, 2 hours
  effect on p-p21^Thr145 abundance: minimal, if any, effect
[15]; 22Rv1, 5 hour treatment
  concentration of maximal inhibition of phospho-p21^Thr145: 5 µM
[15]; parental 22Rv1 (Fig. 3a)
  concentration at which significant decrease in p-p21^Thr145 was first observed: 2.5 to 5 µM
22Rv1 cells [16]
  caspase-3 activity levels: dose-dependent increase
[17]
  MDR1 mRNA expression levels: did not alter
22Rv1 cells [18]; [19]
  viability at 2.5 µM: 63%

## CC(=O)O[C@@]12CO[C@@H]1C[C@H](O)[C@@]1(C)C(=O)[C@H](O)C3=C(C)[C@@H](OC(=O)[C@H](O)[C@@H](NC(=O)OC(C)(C)C)c4ccccc4)C[C@@](O)([C@@H](OC(=O)c4ccccc4)[C@H]21)C3(C)C [docetaxel]
22Rv1-T cells [9]; [20]
  IC50: > 0.1 µM
22Rv1 cells [18]
  IC50: ~0.0025 µM

## CC(=O)O[C@H]1C(=O)[C@@]2(C)[C@H]([C@H](OC(=O)c3ccccc3)[C@]3(O)C[C@H](OC(=O)[C@H](O)[C@@H](NC(=O)c4ccccc4)c4ccccc4)C(C)=C1C3(C)C)[C@]1(OC(C)=O)CO[C@@H]1C[C@@H]2O [paclitaxel]
22Rv1-T cells [1]; increasing doses of paclitaxel alone, 24 hours
  change in caspase-3 levels: lack of change
22Rv1-T cells [9]; 50nM paclitaxel alone
  cell viability response: does not respond
22Rv1-T cells [9]; [20]
  IC50: > 0.1 µM
[10]
  fluorescent calcein retention (MDR1 efflux activity): no different from the untreated cells
22Rv1 cells [18]; [19]
  viability at 0.0025 µM: 62.6%
22Rv1 cells [18]
  IC50: ~0.0045 µM
